procasp7 counter = procaspase-7 activators, primary screen, counter-screen for procaspase-3 activator project, biochemical, absorbance, HTS, human; activation, % at 8.5 µM; AID 463210, 2010; 0.093% of 330,000 active; Caspase-7 (Homo sapiens), P55210; recombinant procaspase-7, Ac-DEVD-pNA absorbance 405 nm; D23A/D198A/D206A triple mutant, cannot self-cleave; scale: DMSO 0, 5 µM enzyme 100;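 active means percent activation above the screen-wide mean plus 3 SD, cut at about 25% in these data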
Target sequence (P55210 whole entry D23A/D198A/D206A): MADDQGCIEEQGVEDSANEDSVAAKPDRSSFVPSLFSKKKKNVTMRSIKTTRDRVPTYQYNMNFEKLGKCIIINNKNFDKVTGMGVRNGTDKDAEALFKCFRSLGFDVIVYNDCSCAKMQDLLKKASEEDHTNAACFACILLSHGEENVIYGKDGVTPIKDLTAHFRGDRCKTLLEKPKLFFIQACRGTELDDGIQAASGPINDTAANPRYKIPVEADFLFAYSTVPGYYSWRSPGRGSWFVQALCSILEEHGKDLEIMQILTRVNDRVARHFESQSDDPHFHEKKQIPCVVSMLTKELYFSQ
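Detection: p-Nitroaniline absorbance at 405 nm, read at 0 and 120 min; system: Uncleavable procaspase-7 mutant enzyme; evaluation: % activation from two-timepoint absorbance difference, scaled to controls; times: 1 h enzyme–compound preincubation and 2 h substrate reaction, both 25 °C; buffer or medium: Zinc-free HEPES pH 7.4 with 300 mM NaCl, 0.01% Triton X-100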
IMP-1 inh = IMP-1 metallo-beta-lactamase inhibitors, primary screen, biochemical, epi-absorbance readout, Pseudomonas aeruginosa enzyme | metallo-beta-lactamase IMP-1 (Pseudomonas aeruginosa) | AID 1556, 2009 | 0.45% of 290,000 active | purified IMP-1, nitrocefin hydrolysis, epi-absorbance fluorescence | inhibition, % at 5.6 µM;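 active means inhibition above the mean plus 3 SD of all compounds in the same screening run, cut at about 4.5% in these data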
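Material – recombinant IMP-1 enzyme, purified · Amount – IMP-1 0.2 nM before substrate addition · Medium – HEPES buffer pH 7.1 with ZnSO4 and Brij 35 · Timing – 25 °C, 15 min preincubation, 25 min reaction · Measured by – plate fluorescence quenching by hydrolysis product, ex 480/em 530 nm · Read-out – percent enzyme inhibition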
VIM-2 inh = VIM-2 metallo-beta-lactamase inhibitors, primary screen, biochemical, epi-absorbance readout, Pseudomonas aeruginosa enzyme. AID 1527, 2009. purified VIM-2, nitrocefin hydrolysis, epi-absorbance fluorescence. inhibition, % at 5.6 µM. 0.89% of 290,000 active;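 active means inhibition above the mean of all tested compounds plus 3 SD, cutoff set per screening run, cut at about 7.5% in these data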;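 further: red hydrolysis product quenches plate fluorescence so inhibitors raise well fluorescence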
PolyA inhibitor = polyadenylation inhibitors in yeast reporter cells, primary screen, luminescence, S. cerevisiae. AID 1875, 2009. 0.02% of 300,000 active. activity score, % at 12 µM. S. cerevisiae SKY197-pL101 polyadenylation reporter, beta-gal luminescence; efflux-impaired pdr1/pdr3 knockout yeast; score 100 = 6 SD above DMSO;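 active means lowest replicate activity score at least 50, where 100 means six control SD above control mean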;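 further: yeast exposed to compound for 9 h at 30 °C; higher score means more reporter readthrough which indicates perturbed polyadenylation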
proCasp3 act = activators of human procaspase-3 D3A mutant, primary screen, biochemical, absorbance, PC-3 D3A mutant, single concentration. Caspase-3 (Homo sapiens), P42574. recombinant procaspase-3 D3A, Ac-DEVD-pNA absorbance 405 nm. activation, % at 8.5 µM. 0.11% of 330,000 active. AID 463141, 2010;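 active means activation above the mean of all tested compounds plus 3 SD, cut at about 21% in these data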
Target sequence (P42574 whole entry D9A/D28A/D175A): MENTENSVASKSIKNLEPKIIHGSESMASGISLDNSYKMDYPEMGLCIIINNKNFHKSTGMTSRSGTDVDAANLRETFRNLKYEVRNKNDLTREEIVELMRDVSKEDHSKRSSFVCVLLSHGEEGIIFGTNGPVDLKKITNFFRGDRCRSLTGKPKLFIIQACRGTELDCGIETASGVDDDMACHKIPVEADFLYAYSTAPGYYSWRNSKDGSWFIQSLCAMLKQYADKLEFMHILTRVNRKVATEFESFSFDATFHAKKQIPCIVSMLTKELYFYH
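Compound: 8.5 µM single point, 0.8% DMSO / Material: Autoprocessing-dead procaspase-3 D3A mutant enzyme / Timing: 1 h preincubation plus 2 h reaction at 25 °C / Medium: Zinc-free HEPES/NaCl buffer with 0.01% Triton X-100 at pH 7.4 / Technique: 405 nm absorbance of p-nitroaniline, reads at 0 and 120 min / Repeats: one well per compound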
Neddyl block = inhibitors of cullin neddylation, primary screen, biochemical, TR-FRET, uHTS, NAE and Ubc12 | 0.58% of 360,000 active | AID 651699, 2012 | NEDD8-conjugating enzyme Ubc12 (Homo sapiens) + NEDD8-activating enzyme E1 regulatory … | calls only at 25 µM; in the data active means inhibition above about 36%
Neddyl conf = blockade of NEDD8 conjugation to cullin – biochemical, TR-FRET, single concentration, confirmation. calls only at 25 µM. TR-FRET cullin neddylation biochemical assay. shares compounds with Neddyl block. 13% of 1,800 active; in the data active means inhibition above about 40%;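 further: neddylation substrate is the cullin 1 ring ligase complex with SKP2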
Calls only. Compounds with a hit are over-represented: about 1.7% of the library has one in this group of screens.

`Nc1c(C(=O)c2ccc(Cl)cc2)sc2nsc(SCCN3CCOCC3)c12` gave procasp7 counter inactive, IMP-1 inh inactive, VIM-2 inh inactive, PolyA inhibitor inactive, proCasp3 act inactive and Neddyl block inactive.
`CS(=O)(=O)Nc1ccccc1C(=O)NCCSc1ccccc1` gave procasp7 counter inactive, IMP-1 inh inactive, VIM-2 inh inactive, PolyA inhibitor inactive, proCasp3 act inactive, Neddyl block active and Neddyl conf inactive.
Screening CCCOc1ccc(C(=O)NC(=S)N2CCN(c3cc4c(cc3F)c(=O)c(C(=O)O)cn4CC)CC2)cc1 returned procasp7 counter inactive, IMP-1 inh inactive, VIM-2 inh inactive, PolyA inhibitor inactive, proCasp3 act inactive, Neddyl block active and Neddyl conf inactive.
`O=C(CN1c2cccc3cccc(c23)S1(=O)=O)NCc1ccc(F)cc1` gave procasp7 counter inactive, proCasp3 act inactive, Neddyl block active and Neddyl conf active.
`CCCCN(C)C(=O)CCC(=O)Nc1ccc2nc(N3CCN(C)CC3)cc(C)c2c1` gave procasp7 counter inactive, IMP-1 inh inactive, VIM-2 inh inactive, PolyA inhibitor inactive, proCasp3 act inactive, Neddyl block active and Neddyl conf inactive.
Screening CCSc1nnc(NC(=O)c2cccc(S(=O)(=O)N(C)c3ccc(C)cc3)c2)s1 returned procasp7 counter inactive, IMP-1 inh inactive, VIM-2 inh inactive, PolyA inhibitor inactive, proCasp3 act inactive, Neddyl block active and Neddyl conf inactive.
For Cc1cc2c(nn1)CCC/C2=N\O the results were procasp7 counter inactive, IMP-1 inh inactive, VIM-2 inh inactive, PolyA inhibitor inactive, proCasp3 act inactive and Neddyl block inactive.
Screening Cc1cc(N2CCOCC2)n2cc(-c3ccc(F)cc3)nc2n1 returned procasp7 counter inactive, IMP-1 inh inactive, VIM-2 inh inactive, PolyA inhibitor inactive, proCasp3 act inactive, Neddyl block active and Neddyl conf inactive.
Screening CC(CCc1ccc(O)cc1)NC1C2CC3CC(C2)CC1C3 (stereo unspecified) returned procasp7 counter inactive, IMP-1 inh inactive, VIM-2 inh inactive, PolyA inhibitor inactive, proCasp3 act inactive and Neddyl block inactive.
`Cc1ccccc1C(=O)Nc1ccc2c(c1)OCCO2` gave IMP-1 inh inactive, VIM-2 inh inactive, PolyA inhibitor inactive and Neddyl block inactive.
`CN1CCC(C(=O)N2CCCC(C(=O)c3ccc4c5c(cccc35)CC4)C2)CC1` (stereo unspecified) gave procasp7 counter inactive, IMP-1 inh inactive, VIM-2 inh inactive, PolyA inhibitor inactive, proCasp3 act inactive, Neddyl block active and Neddyl conf inactive.
For CCN(CC)c1cc(C)c2cc(NC(=O)CNC(C)=O)ccc2n1 the results were procasp7 counter inactive, IMP-1 inh inactive, VIM-2 inh inactive, PolyA inhibitor inactive, proCasp3 act inactive, Neddyl block active and Neddyl conf active.
Screening CCOC(=O)c1cccnc1SCC(=O)N(C)c1ccccc1 returned procasp7 counter inactive, IMP-1 inh inactive, VIM-2 inh inactive, PolyA inhibitor inactive, proCasp3 act inactive and Neddyl block inactive.
`C=CCNC(=O)c1cnc2n(c1=O)CCS2` gave procasp7 counter inactive, IMP-1 inh inactive, VIM-2 inh inactive, PolyA inhibitor inactive, proCasp3 act inactive and Neddyl block inactive.
`CC1CCC(=C(C#N)C(=O)Nc2cccc(Cl)c2)CC1` (stereo unspecified) gave procasp7 counter inactive, IMP-1 inh inactive, VIM-2 inh inactive, PolyA inhibitor inactive, proCasp3 act inactive and Neddyl block inactive.
Screening Cc1ncc(CO)c(/C=N/NC(=O)c2ccc(O)cc2)c1O returned procasp7 counter inactive, IMP-1 inh inactive, VIM-2 inh inactive, PolyA inhibitor inactive and proCasp3 act inactive.
COCCN1C=C(C(=O)OC)C(c2ccc3c(c2)OCO3)C(C(=O)OC)=C1 was read as procasp7 counter inactive, IMP-1 inh inactive, VIM-2 inh inactive, PolyA inhibitor inactive, proCasp3 act inactive, Neddyl block active and Neddyl conf active.
Cc1ccc(Cn2ccc(NC(=O)c3nn(C)cc3[N+](=O)[O-])n2)cc1 was read as procasp7 counter inactive, IMP-1 inh inactive, VIM-2 inh inactive, PolyA inhibitor inactive, proCasp3 act inactive and Neddyl block inactive.
Screening COc1ccc(-c2cc3ccccc3n2CC(O)CNC(CO)(CO)CO)cc1 (stereo unspecified) returned procasp7 counter inactive, IMP-1 inh inactive, VIM-2 inh inactive, PolyA inhibitor inactive, proCasp3 act inactive and Neddyl block active.
`CCCCN(C)C1=Nc2cccc3cccc1c23` gave procasp7 counter inactive, IMP-1 inh inactive, VIM-2 inh inactive, PolyA inhibitor inactive, proCasp3 act inactive, Neddyl block active and Neddyl conf inactive.
Screening CCOc1ccc(Cc2c(Cl)nc(N)nc2Cl)cc1 returned procasp7 counter inactive, IMP-1 inh inactive, VIM-2 inh inactive, PolyA inhibitor inactive, proCasp3 act inactive and Neddyl block inactive.
Screening Cc1ccccc1OC1=NS(=O)(=O)c2ccccc21 returned procasp7 counter inactive, IMP-1 inh inactive, VIM-2 inh inactive, PolyA inhibitor inactive, proCasp3 act inactive and Neddyl block inactive.
For O=C(Nc1nc2cc3c(cc2s1)OCCO3)c1ccco1 the results were procasp7 counter inactive, IMP-1 inh inactive, VIM-2 inh inactive, PolyA inhibitor inactive, proCasp3 act inactive and Neddyl block active.
Screening CSc1nnc(-c2sc3cc(C(F)(F)F)cnc3c2-c2ccccn2)n1C returned procasp7 counter inactive, IMP-1 inh inactive, VIM-2 inh inactive, PolyA inhibitor inactive, proCasp3 act inactive, Neddyl block active and Neddyl conf inactive.
Screening CC(=O)c1ccc(NC(=O)CN2CCN(c3ccccc3)CC2)cc1 returned procasp7 counter inactive, IMP-1 inh inactive, VIM-2 inh inactive, PolyA inhibitor inactive, proCasp3 act inactive and Neddyl block inactive.
Screening CC(C)C1Oc2cc3oc(=O)ccc3cc2C1=O (stereo unspecified) returned procasp7 counter inactive, IMP-1 inh inactive, VIM-2 inh inactive, PolyA inhibitor inactive, proCasp3 act inactive, Neddyl block active and Neddyl conf inactive.

Compound activity deposited in PubChem BioAssay by several laboratories.
